Source: ChEMBL document CHEMBL4425108, “A Selective and Slowly Reversible Inhibitor of l-Type Amino Acid Transporter 1 (LAT1) Potentiates Antiproliferative Drug Efficacy in Cancer Cells” (J Med Chem, 2016)
Activity calls are given as the source filed them. The rule behind the calls is not given here.

How the values were obtained:
[1] = Unbound AUC (0 to 480 mins) in mouse kidney at 23 umol/kg, ip administered as bolus by LC-MS analysis; assay type: ADME, organism-based; conditions: in vivo
Summary of the method: (§1)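 Male mice (25 ± 5 g) dosed i.p. as a bolus at 23 µmol/kg in DMSO/hydroxypropyl-β-cyclodextrin/saline vehicle, sampled at time points 10–480 min; plasma and tissue homogenates (1:3 water) analysed by LC-MS. […] Mean ± SEM.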

[2] = target: T1, Large neutral amino acids transporter small subunit 2 (Homo sapiens) (UniProt Q9UHI5); experiment: Competitive inhibition of [14C]-L-alanine uptake at LAT2 in human MCF7 cells at 50 to 1000 uM measured during 5 mins by liquid scintillation counting; assay type: cell-based
T1 sequence (whole entry): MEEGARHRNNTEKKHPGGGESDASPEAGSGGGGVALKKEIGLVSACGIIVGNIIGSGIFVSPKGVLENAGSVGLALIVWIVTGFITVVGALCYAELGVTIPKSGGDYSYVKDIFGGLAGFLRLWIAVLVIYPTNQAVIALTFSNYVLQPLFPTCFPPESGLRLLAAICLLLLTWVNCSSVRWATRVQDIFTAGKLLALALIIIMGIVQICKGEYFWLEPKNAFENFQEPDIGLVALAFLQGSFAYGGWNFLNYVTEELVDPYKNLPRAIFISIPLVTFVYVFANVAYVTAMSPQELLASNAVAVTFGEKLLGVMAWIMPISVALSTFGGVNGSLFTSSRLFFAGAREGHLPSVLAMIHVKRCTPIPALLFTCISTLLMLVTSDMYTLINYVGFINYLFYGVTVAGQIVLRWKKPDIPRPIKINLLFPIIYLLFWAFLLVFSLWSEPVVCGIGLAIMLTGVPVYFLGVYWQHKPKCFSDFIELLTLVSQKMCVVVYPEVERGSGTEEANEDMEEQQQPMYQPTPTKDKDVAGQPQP
Summary of the method: (§2)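 MCF-7 cells were seeded at 1 × 10^5 cells/well and used one day later. Cells were washed and pre-incubated 10 min at 37 °C in HEPES-buffered HBSS (choline chloride, pH 7.4). Uptake of 10.0 µM [14C]-L-alanine ran 5 min at 37 °C with test agent (1–1000 µM) or DMSO blank. Cells were then given three ice-cold washes, lysed in 0.1 M NaOH and counted by liquid scintillation; n=3.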

[3] = fCmax in mouse prostate at 23 umol/kg, ip administered as bolus by LC-MS analysis; assay type: ADME, organism-based, Prostate gland; conditions: in vivo; summary of the method: as §1
[4] = Terminal half life in mouse prostate at 23 umol/kg, ip administered as bolus by LC-MS analysis; assay type: ADME, organism-based, Prostate gland; conditions: read-out: beta t1/2
Summary of the method: (§3)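 Adult male mice (25 ± 5 g) given a single i.p. bolus of 23 µmol/kg, dosing solution 1.36 mM in 10% (v/v) DMSO, 20% (w/v) hydroxypropyl-β-cyclodextrin, 0.9% NaCl in water. Decapitation at time points 10–480 min; plasma, brain, liver, prostate, kidney, heart collected. Acetonitrile precipitation with repaglinide internal standard, LC-MS (ESI positive). tmax and t½β taken from concentration-time data; mean ± SEM, n=3.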

[5] = AUC (0 to 480 min) in mouse liver at 23 umol/kg, ip administered as bolus by LC-MS analysis; assay type: ADME, organism-based; set-up: dose 23 umol/kg, time < 8 hr, route intraperitoneal; conditions: in vivo, 8 h
Summary of the method: (§4)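 Male adult mice (25 ± 5 g) given a single i.p. bolus at 23 µmol/kg. The dosing solution was 1.36 mM in 10% (v/v) DMSO, 20% (w/v) hydroxypropyl-β-cyclodextrin and 0.9% NaCl. Animals were decapitated at seven time points from 10 to 480 min. Plasma and tissues were acetonitrile-precipitated with repaglinide internal standard and analysed by LC-MS. Parameters were derived from concentration–time data, mean ± SEM (n=3).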

MCF7 [6] = experiment: Antiproliferative activity against human MCF7 cells assessed as reduction in cell viability at 100 measured after 48 hrs by resazurin dye-based fluorimetric analysis; assay type: functional
Summary of the method: (§5)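 MCF-7 cells were seeded at 2 × 10^4 cells/well on collagen-coated plates and treated one day later. Agents were given alone or combined (25 or 100 µM with 100 µM partner drug) in growth medium for 3 days. Viability was read daily by resazurin fluorescence (ex 560/em 590 nm) and expressed relative to untreated controls.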

[7] = Terminal half life in mouse heart at 23 umol/kg, ip administered as bolus by LC-MS analysis; assay type: ADME, organism-based; conditions: read-out: beta t1/2; summary of the method: as §4
[8] = Tmax in mouse plasma at 23 umol/kg, ip administered as bolus by LC-MS analysis; assay type: ADME, organism-based; summary of the method: as §3
[9] = target: T1, Large neutral amino acids transporter small subunit 2 (Homo sapiens); experiment: Competitive inhibition of [14C]-L-alanine uptake at LAT2 in human MCF7 cells at 25 uM preincubated for 5 mins followed by addition of substrate measured during 5 mins by liquid scintillation counting; assay type: cell-based
[10] = Ratio of IC50 for human MCF7 cells to IC50 for [14C]-L-leucine uptake at LAT1 in human MCF7 cells
[11] = Terminal half life in mouse liver at 23 umol/kg, ip administered as bolus by LC-MS analysis; assay type: ADME, organism-based; conditions: read-out: beta t1/2; summary of the method: as §4
[12] = target: T2, Large neutral amino acids transporter small subunit 1 (Homo sapiens, UniProt Q01650); experiment: Inhibition of LAT1 in human MCF7 cells assessed as potentiation of cisplatin-induced antiproliferative activity by measuring reduction in cell viability at 100 uM measured after 72 hrs by resazurin dye-based fluorimetric analysis
Summary of the method: (§6)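 MCF-7 cells seeded 2 × 10^4/well on collagen-coated plates, treated one day later in growth medium with inhibitor (25 or 100 µM) plus bestatin or cisplatin (100 µM) for up to 3 days. Viability read daily by resazurin fluorescence (ex 560/em 590 nm). Viability is treated relative to untreated control. Mean ± SD, n=3.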

MCF7 [13] = experiment: Antiproliferative activity against human MCF7 cells assessed as reduction in cell viability at 25 measured after 48 hrs by resazurin dye-based fluorimetric analysis; assay type: functional; summary of the method: as §5
[14] = Tmax in mouse brain at 23 umol/kg, ip administered as bolus by LC-MS analysis; assay type: ADME, organism-based; summary of the method: as §3
[15] = target: T1, Large neutral amino acids transporter small subunit 2 (Homo sapiens); experiment: Competitive inhibition of [14C]-L-alanine uptake at LAT2 in human MCF7 cells at 100 uM preincubated for 10 mins followed by addition of substrate measured during 5 mins by liquid scintillation counting; assay type: cell-based; summary of the method: as §2
[16] = Plasma concentration in mouse at 23 umol/kg, ip measured after 10 mins; assay type: ADME, organism-based
[17] = target: T2, Large neutral amino acids transporter small subunit 1; experiment: Inhibition of LAT1 in human MCF7 cells assessed as potentiation of bestatin-induced antiproliferative activity by measuring reduction in cell viability at 100 uM measured after 48 hrs by resazurin dye-based fluorimetric analysis; summary of the method: as §6
[18] = Fraction unbound in mouse plasma at 23 umol/kg, ip administered as bolus by LC-MS analysis; assay type: ADME, organism-based
Summary of the method: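 Unbound fraction was measured by equilibrium dialysis at 100 µM in mouse plasma and in brain, liver, kidney, heart and prostate homogenates.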

[19] = target: T2, Large neutral amino acids transporter small subunit 1; experiment: Drug uptake in human MCF7 cells assessed as LAT1 mediated drug transport per mg of protein at 100 uM measured 5 mins after warm wash by HPLC analysis; assay type: ADME, cell-based; conditions: mcf7, 5 min
Summary of the method: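 MCF-7 monolayers were incubated with 100 µM compound in HBSS at 37 °C for 5 or 30 min. Cells got three washes with ice-cold or warm (37 °C) HBSS; in the warm 30 min arm they were washed after 5 min and again after 30 min. Lysates (0.1 M NaOH) were quantified by HPLC-UV against a spiked lysate standard curve and normalised to protein (Bio-Rad assay).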

T2 sequence (Q01650 whole entry): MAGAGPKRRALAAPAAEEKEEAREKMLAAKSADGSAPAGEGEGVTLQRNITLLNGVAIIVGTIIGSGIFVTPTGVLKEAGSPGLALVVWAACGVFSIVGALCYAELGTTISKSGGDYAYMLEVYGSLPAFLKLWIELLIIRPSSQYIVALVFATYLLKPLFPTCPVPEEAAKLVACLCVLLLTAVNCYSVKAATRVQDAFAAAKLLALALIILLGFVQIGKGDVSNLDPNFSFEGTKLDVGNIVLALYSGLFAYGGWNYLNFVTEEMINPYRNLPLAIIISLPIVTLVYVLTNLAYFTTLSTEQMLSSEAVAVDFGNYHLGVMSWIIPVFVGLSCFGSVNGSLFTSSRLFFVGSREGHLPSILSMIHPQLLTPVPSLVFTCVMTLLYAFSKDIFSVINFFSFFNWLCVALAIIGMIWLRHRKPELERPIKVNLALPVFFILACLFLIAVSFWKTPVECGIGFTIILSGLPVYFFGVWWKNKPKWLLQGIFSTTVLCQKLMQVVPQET

In the case of `CNC(=O)COc1ccc(-c2c(C#N)c(NC(=O)c3cccc(C[C@H](N)C(=O)O)c3)n3c(nc4ccccc43)c2C#N)cc1`, the fAUC [1] is reported as 23.7 nmol/g/min, the inhibition [2] is reported as “inactive” and the fCmax [3] is reported as 0.34 nmol/g. For the same molecule, the half-life [4] was 12 min, the AUC [5] was 1930 nmol/g/min and the Activity (MCF7 [6]) was 14.8%. The half-life [7] was 19.8 min, the Tmax [8] was 10 min and the inhibition [9] was “inactive”. The “Ratio IC50” value [10] was 6.9, the half-life [11] was 52.8 min and the Activity [12] was 81.9%. The Activity (MCF7 [13]) was “inactive”, the Tmax [14] was 30 min and the inhibition [15] was 3.93%. The concentration at 10 min [16] was 20 µM, the Activity [17] was 42.7% and the fraction unbound [18] was 0.0098. The Drug uptake [19] was 1.43 nmol/mg.
